From the RNAGym collection of RNA variant scans (doi:10.1126/science.aae0568) come the findings set out here.

Fewer inactive variants are shown than the library holds.

B1: tRNA (parent)
chain: GUUCCGUUGGCGUAAUGGUAACGCGUCUCCCUCCUAAGGAGAAGACUGCGGGUUCGAGUCCCGUACGGAACG

The variants in the data set derive from B1. Nature of the data set: yeast fitness relative to wild type (ratio to wild type); higher = fitter; tRNA-Arg(CCU), competitive growth, 37 C, YPD. The essentials:
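Genotype frequency changes were the basis for Darwinian fitness relative to wild type. The frequencies came from 100-nucleotide paired-end sequencing of gene amplicons from the start population and each end population of pooled yeast strains with tRNA-Arg(CCU) gene variants at the native locus. Competition ran in YPD at 37°C for 24 hours in six replicates, genotypes needed ≥ 100 starting reads, and estimates < 0.5 were set to 0.5.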
For the variant G10C C22A C24G U53A G56C C62U, the yeast fitness is no more than 0.5.

In the case of G10C G58U, the yeast fitness was no more than 0.5.

For G10C G58C, the yeast fitness is 0.722.

Consider G10C G58A, for which the yeast fitness came out at 0.553.

G10C U13C G18C C27U C33G C46A C55U U64A G68C A70U: the yeast fitness was no more than 0.5.

Turning to G10C A43C U53A, the yeast fitness was no more than 0.5.

Take G10C C22U C49U A70G: the yeast fitness was no more than 0.5.

G10C A14G C22U A37G A40U C46A U54C: the yeast fitness is no more than 0.5.

G10C A15U A37U A45C U47C G52C: the yeast fitness was no more than 0.5.

In the case of G10C A14U C62U A69C, the yeast fitness was no more than 0.5.

Turning to G10C A20U G41U A57U, the yeast fitness is no more than 0.5.

Take G10C C11G C22U C34G A69C: the yeast fitness came out at 0.589.

With G10C C24G C27U C33U G50C G68A, the yeast fitness is no more than 0.5.

For G10A U26A G63A, the yeast fitness is no more than 0.5.

With G10A U32G C66A, the yeast fitness is no more than 0.5.

As for G10C C60U, the yeast fitness is no more than 0.5.

Take G10C C60A: the yeast fitness amounted to 0.583.

On to G10C A36G, for which the yeast fitness came out at 0.663.

G10C C11U C30G G48A U54A G68U: the yeast fitness is no more than 0.5.

For G10C G12A A15G A36U C46U, the yeast fitness was no more than 0.5.

For G10C C24G C55A, the yeast fitness is no more than 0.5.

As for G10C A43U G48A G51A, the yeast fitness is no more than 0.5.

For G10C G41A G50C, the yeast fitness was no more than 0.5.

As for G10C A21G G56A, the yeast fitness is no more than 0.5.

For the variant G10C C11A G18C C24U C66U, the yeast fitness was determined as 0.529.

On to G10C U13C G18C C27U C33G A37G C55U U64A G68C A70U, for which the yeast fitness is no more than 0.5.

With G10C C46G, the yeast fitness was 0.708.

With G10C C60A C62A, the yeast fitness turned out to be 0.529.

Regarding G10A U35C A45G C49G G56A A65C, the yeast fitness is no more than 0.5.

In the case of G10C C34G A69U A70C, the yeast fitness was 0.711.

For G10C C24U U64C, the yeast fitness was no more than 0.5.

In the case of G10C G12C C46A, the yeast fitness was no more than 0.5.

Regarding G10C G18A C22U G63A, the yeast fitness is no more than 0.5.

Turning to G10C A14U U28A A57C, the yeast fitness is no more than 0.5.

As for G10C A36U C66U A70C, the yeast fitness was no more than 0.5.

For the variant G10C A36C G48A, the yeast fitness is no more than 0.5.

For G10A U47A A65C, the yeast fitness was no more than 0.5.

G10C C22U A65C: the yeast fitness is no more than 0.5.

As for G10C U13C U32G, the yeast fitness is no more than 0.5.

Consider G10C C29U C31U A45C, for which the yeast fitness came out at 0.623.

Turning to G10A U26A C27U C29A G48A C62A, the yeast fitness was no more than 0.5.

As for G10C A21G C30A G38C C46U A70C, the yeast fitness was 0.869.

G10C A14U U19A C22U G68A: the yeast fitness was no more than 0.5.

For G10C C27G A42C C66U, the yeast fitness was determined as 0.534.

Turning to G10C A15U C27A C49G U64A, the yeast fitness is no more than 0.5.

As to G10C C31A, the yeast fitness is 0.577.

In the case of G10C C31G A45U G68C, the yeast fitness is no more than 0.5.

Consider G10C C34G A42U A70C, for which the yeast fitness is no more than 0.5.

For the variant G10C C24G C49G, the yeast fitness is no more than 0.5.

G10C C24G C49U: the yeast fitness is no more than 0.5.

Turning to G10C A14C G18A, the yeast fitness is no more than 0.5.

Regarding G10C C34A, the yeast fitness turned out to be 0.504.

Regarding G10C G23C G48A G52A U53C C61A, the yeast fitness worked out at 0.52.

In the case of G10C C46G U54C, the yeast fitness is no more than 0.5.

As for G10C C27G A42C, the yeast fitness is no more than 0.5.

On to G10C C24A C46U, for which the yeast fitness was no more than 0.5.

G10C C11A A37C C49G C62U: the yeast fitness was no more than 0.5.

For the variant G10C A20C, the yeast fitness is 0.631.

Regarding G10A U35A G56A A65G C66U, the yeast fitness was no more than 0.5.

Regarding G10C C30U G51A G63A, the yeast fitness was no more than 0.5.

As for G10C G25A U26C C46G, the yeast fitness was no more than 0.5.

Take G10C A37G G52A C55G: the yeast fitness is 0.567.

Take G10C C33G U53C C55U A70G: the yeast fitness is no more than 0.5.

As for G10C A15G G58C, the yeast fitness came to 0.559.

Take G10C A14G C66U: the yeast fitness worked out at 0.505.

Turning to G10C G63A G68C, the yeast fitness was no more than 0.5.

G10C A14U U19A C22U U47C: the yeast fitness was no more than 0.5.

G10C C22U C24A U28C A45G: the yeast fitness is no more than 0.5.

Turning to G10C C22G C30U C55U, the yeast fitness was no more than 0.5.

As for G10C A14U C62U G67U, the yeast fitness was no more than 0.5.

As to G10C G12A A45C, the yeast fitness came out at 0.539.

Regarding G10C C34U A40C, the yeast fitness turned out to be 0.667.

As to G10C G44C U47C G52A U53C C61U, the yeast fitness is no more than 0.5.

Regarding G10C C11U C49A A65C, the yeast fitness is no more than 0.5.

For G10C G44C C55G A69U, the yeast fitness was found to be 0.59.

With G10C C34A C55U, the yeast fitness was no more than 0.5.

For G10C C27A, the yeast fitness is 0.593.

For the variant G10C G50A U59A, the yeast fitness is no more than 0.5.

With G10C A14G C62U, the yeast fitness is no more than 0.5.

Turning to G10C C30G A43U G68U, the yeast fitness was no more than 0.5.

On to G10C C33G A40U, for which the yeast fitness is 0.579.

With G10C A21U, the yeast fitness came out at 0.675.

As for G10C A15G C31A C33U A40C G44C G48U C49G, the yeast fitness is no more than 0.5.

Consider G10C A14U U19A C22U C62U, for which the yeast fitness is no more than 0.5.
